Measured values from ChEMBL document CHEMBL1131532, “Synthesis and structure-activity relationships of carboxyflavones as structurally rigid CysLT1 (LTD4) receptor antagonists” (J Med Chem, 1998).

Biological target: T1, Cysteinyl leukotriene receptor 1 (Cavia porcellus) (UniProt Q2NNR5)
T1 sequence (whole entry): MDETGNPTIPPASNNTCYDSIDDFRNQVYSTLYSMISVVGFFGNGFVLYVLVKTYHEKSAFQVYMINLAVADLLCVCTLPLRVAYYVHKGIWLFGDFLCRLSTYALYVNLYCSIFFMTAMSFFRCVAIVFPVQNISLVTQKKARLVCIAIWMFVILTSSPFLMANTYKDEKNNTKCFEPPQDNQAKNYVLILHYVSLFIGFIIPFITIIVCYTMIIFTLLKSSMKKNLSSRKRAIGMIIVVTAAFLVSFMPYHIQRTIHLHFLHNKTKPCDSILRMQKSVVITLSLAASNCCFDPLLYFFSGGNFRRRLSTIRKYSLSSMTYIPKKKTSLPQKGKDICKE
Test: In vitro inhibition of [3H]LTD4 binding to CysLT1 receptors on guinea pig lung membranes.
Assay type: tissue-based
Parameters: concentration or dose not given beside the values
Conditions: concentration not given here
Method in brief: (§1)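 Guinea pig lung membrane fractions (about 170 µg/mL) with 0.2 nM [3H]LTD4 and test compound in 10 mM PIPES buffer, pH 7.5 (10 mM CaCl2, 10 mM MgCl2, 50 mM NaCl, 2 mM cysteine, 2 mM glycine), 30 min at 22 °C. Stopped with ice-cold Tris-HCl/NaCl, vacuum-filtered, filter radioactivity counted. Means ± SD of three determinations. Percent inhibition taken at 10^-5 M where no KD obtained.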

Row | SMILES | inhibition [%]
1 | CCOC(=O)c1cccc2c(=O)cc(-c3cccc(OCc4ccc5ccccc5n4)c3)oc12 | 38
2 | N#Cc1cc(Cl)cc2c(=O)cc(-c3cccc(/C=C/c4ccc5ccccc5n4)c3)oc12 | 0
3 | O=C(O)c1ccc2oc(-c3ccc(OCc4ccccc4)cc3)cc(=O)c2c1 | 23

Continued, values first:

Row | inhibition [%] | SMILES
4 | 32 | O=C(O)c1cccc2c(=O)cc(-c3ccc(OCc4ccc5ccccc5c4)cc3)oc12
5 | 28 | O=C(O)c1ccc2oc(-c3ccc(/C=C/c4ccc5ccccc5n4)cc3)cc(=O)c2c1
6 | 50 | O=C(O)c1cccc2c(=O)cc(-c3cccc(OCc4ccccc4)c3)oc12
7 | 32 | CCOC(=O)c1cccc2c(=O)cc(-c3ccc(OCc4ccc5ccccc5n4)cc3)oc12

Organism: Cavia porcellus
Test: Ex vivo inhibition of LTD4 induced contraction of guinea pig ileum.
Assay type: functional
Conditions: not given
Method in brief: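 Ileum segments (2 cm) from male guinea pigs, mounted open-lumen on a transducer. Compounds in DMSO, 10^-5 to 3.0 × 10^-9 M, preincubated 30 min, then contraction evoked by 10^-8 M LTD4. Indomethacin (10^-6 M) added to the bath 10 min before LTD4.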

Row | SMILES | IC50 [nM]
8 | O=C(O)c1cccc2c(=O)cc(-c3cccc(/C=C/c4ccc5ccccc5n4)c3)oc12 | 42
9 | O=C(O)c1cc(Br)cc2c(=O)cc(-c3cccc(OCc4ccc5ccccc5n4)c3)oc12 | 61

Second part, the molecule after the results:

Row | IC50 [nM] | SMILES
10 | 15 | O=C(O)c1cc(Cl)cc2c(=O)cc(-c3cccc(/C=C/c4ccc5ccccc5n4)c3)oc12
11 | 28 | Cc1cc(C(=O)O)c2oc(-c3cccc(/C=C/c4ccc5ccccc5n4)c3)cc(=O)c2c1
12 | 100 | O=C(O)c1cc(Br)cc2c(=O)cc(-c3cccc(/C=C/c4ccc5ccccc5n4)c3)oc12

Biological target: T2, Cysteinyl leukotriene receptor 1 (Cavia porcellus, UniProt Q2NNR5)
T2 sequence (Q2NNR5 whole entry): T1 sequence (whole entry)
Test: In vitro affinity for CysLT1 receptors on guinea pig lung membranes, measured by displacement of [3H]LTD4.
Assay type: tissue-based
Conditions: not given
Method in brief: as §1, with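 “determinations.” for “determinations. Percent inhibition taken at 10^-5 M where no KD obtained.”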

Row | Kd [nM] | SMILES
13 | 55000 | O=C(O)c1cccc2c(=O)cc(-c3ccc(OCc4ccccc4)cc3)oc12
14 | 17 | O=C(O)c1cccc2c(=O)cc(-c3cccc(/C=C/c4ccc5ccccc5n4)c3)oc12
15 | 1730 | O=C(O)c1ccc2c(=O)cc(-c3cccc(/C=C/c4ccc5ccccc5n4)c3)oc2c1
16 | 11000 | O=c1cc(-c2cccc(/C=C/c3ccc4ccccc4n3)c2)oc2c(-c3nn[nH]n3)cc(Cl)cc12
